Our source for the EC50 values is BindingDB's records for doi:10.1021/jm049620r (University of Florida, 2004).

Bridge positions count the residues as written; N and C are the ends. Peptide text beside a SMILES is read from it.

In general, EC50 refers to the concentration that produces a half-maximal response.

The target in the experiment is Melanocyte-stimulating hormone receptor (Mus musculus, UniProt Q01727). The experiment can be described thus: Agonistic activity against mouse Melanocortin 1 Receptor. In outline: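 HEK-293 cells stably expressing the receptor (G418 selection), transiently transfected with a CRE/β-galactosidase reporter. Lysates read with ONPG at OD405 and normalized to protein content and forskolin (10^-4 M) response. EC50 from nonlinear least-squares fit, at least three independent experiments.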
Sequence of Melanocyte-stimulating hormone receptor (Q01727 whole entry): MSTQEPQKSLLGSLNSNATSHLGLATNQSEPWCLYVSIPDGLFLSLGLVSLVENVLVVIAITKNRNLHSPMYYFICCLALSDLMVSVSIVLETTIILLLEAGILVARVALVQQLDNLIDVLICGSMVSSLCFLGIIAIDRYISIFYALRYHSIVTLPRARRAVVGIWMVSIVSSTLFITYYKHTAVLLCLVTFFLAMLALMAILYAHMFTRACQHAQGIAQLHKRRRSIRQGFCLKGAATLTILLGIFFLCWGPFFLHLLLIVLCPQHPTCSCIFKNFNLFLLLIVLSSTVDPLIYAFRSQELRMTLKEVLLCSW

The molecule `C[C@@H]1NC(=O)[C@H](CC(N)=O)NC(=O)[C@H](Cc2ccccc2)NC(=O)[C@H](Cc2ccccc2)NC(=O)[C@H](CCCNC(=N)N)NC(=O)[C@@H](NC(=O)[C@@H](N)Cc2ccc(O)cc2)CSSC[C@@H](C(=O)N[C@@H](Cc2ccc(O)cc2)C(N)=O)NC(=O)[C@H](Cc2ccccc2)NC1=O` (H-YCRFFNAFCY-NH2; disulfide 2-9) registered an EC50 of 5.12 µM.
